Measured values from ChEMBL document CHEMBL1128740, “[(Alkylamino)methyl]acrylophenones: potent and selective inhibitors of the epidermal growth factor receptor protein tyrosine kinase” (J Med Chem, 1995).

How the values were obtained:
Balb/MK = assay: Tested for antiproliferative activity using mouse epidermal keratinocytes cell line (BALB/MK); assay type: functional, cell-based
Method in brief: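 BALB/MK mouse epidermal keratinocytes, which depend on EGF to proliferate. Compounds were kept as 10 mM DMSO stocks and freshly diluted. They were added 24 h after plating, at a final DMSO concentration of 0.5%. Growth was read by methylene blue staining after 3–5 days, and IC50 was determined.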

[1] = In vitro inhibition of the Protein kinase C tyrosine kinase activity in A431 membranes; assay type: cell membranes
[2] = target: Epidermal growth factor receptor (Homo sapiens, UniProt P00533); assay: In vitro inhibition of the Epidermal growth factor receptor activity in A431 membranes
[3] = target: Proto-oncogene tyrosine-protein kinase Src (Homo sapiens, UniProt P12931); assay: In vitro inhibition of the c-src tyrosine kinase activity in A431 membranes using angiotensin II as phosphate acceptor as substrate; assay type: cell membranes
A431 (Homo sapiens) = assay: Inhibition of EGF-dependent tyrosine phosphorylation in A431 cells.
[4] = target: v-abl tyrosine kinase (Abelson murine leukemia virus) (UniProt P00521); assay: In vitro inhibition of the v-abl tyrosine kinase activity using purified v-abl kinase
Mus musculus = assay: Inhibition of EGF-dependent tyrosine phosphorylation in xenografts of the BT-20 tumor in nude mice.; assay type: functional, organism-based

Chain of Proto-oncogene tyrosine-protein kinase Src (P12931 2-536 limits assumed): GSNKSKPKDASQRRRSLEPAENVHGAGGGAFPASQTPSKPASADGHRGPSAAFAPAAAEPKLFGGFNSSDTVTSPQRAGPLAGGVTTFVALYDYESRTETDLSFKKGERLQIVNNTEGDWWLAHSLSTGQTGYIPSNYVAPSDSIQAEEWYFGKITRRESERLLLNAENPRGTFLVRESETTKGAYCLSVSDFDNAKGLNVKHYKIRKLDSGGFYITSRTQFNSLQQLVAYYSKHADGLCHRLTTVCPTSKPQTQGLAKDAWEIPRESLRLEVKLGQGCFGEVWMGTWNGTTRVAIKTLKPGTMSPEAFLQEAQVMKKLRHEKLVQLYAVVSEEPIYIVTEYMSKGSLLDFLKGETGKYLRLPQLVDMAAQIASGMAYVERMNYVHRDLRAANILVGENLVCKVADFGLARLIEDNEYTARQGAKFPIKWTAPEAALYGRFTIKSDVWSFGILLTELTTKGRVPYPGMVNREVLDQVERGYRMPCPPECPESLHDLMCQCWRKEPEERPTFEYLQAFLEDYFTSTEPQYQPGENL
Chain of v-abl tyrosine kinase (Abelson murine leukemia virus) (P00521 whole entry, looked up): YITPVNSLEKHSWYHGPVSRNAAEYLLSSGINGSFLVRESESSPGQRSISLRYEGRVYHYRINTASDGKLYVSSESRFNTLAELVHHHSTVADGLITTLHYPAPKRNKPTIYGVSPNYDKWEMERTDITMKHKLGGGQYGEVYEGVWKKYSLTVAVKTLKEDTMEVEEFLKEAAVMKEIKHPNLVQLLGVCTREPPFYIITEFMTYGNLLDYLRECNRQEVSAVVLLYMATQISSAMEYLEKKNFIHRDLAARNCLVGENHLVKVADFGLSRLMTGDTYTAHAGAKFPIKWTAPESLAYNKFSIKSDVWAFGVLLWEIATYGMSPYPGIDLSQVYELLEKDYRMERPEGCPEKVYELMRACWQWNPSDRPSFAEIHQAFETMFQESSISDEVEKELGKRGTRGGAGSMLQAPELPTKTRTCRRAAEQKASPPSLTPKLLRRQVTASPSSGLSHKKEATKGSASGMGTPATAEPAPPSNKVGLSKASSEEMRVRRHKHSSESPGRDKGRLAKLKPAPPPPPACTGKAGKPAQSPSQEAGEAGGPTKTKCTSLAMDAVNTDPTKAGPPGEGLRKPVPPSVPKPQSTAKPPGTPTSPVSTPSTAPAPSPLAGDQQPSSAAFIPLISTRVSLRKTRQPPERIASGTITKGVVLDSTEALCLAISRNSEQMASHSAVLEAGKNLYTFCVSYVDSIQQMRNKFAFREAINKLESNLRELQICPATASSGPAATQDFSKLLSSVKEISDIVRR
Chain of Epidermal growth factor receptor (P00533 whole entry): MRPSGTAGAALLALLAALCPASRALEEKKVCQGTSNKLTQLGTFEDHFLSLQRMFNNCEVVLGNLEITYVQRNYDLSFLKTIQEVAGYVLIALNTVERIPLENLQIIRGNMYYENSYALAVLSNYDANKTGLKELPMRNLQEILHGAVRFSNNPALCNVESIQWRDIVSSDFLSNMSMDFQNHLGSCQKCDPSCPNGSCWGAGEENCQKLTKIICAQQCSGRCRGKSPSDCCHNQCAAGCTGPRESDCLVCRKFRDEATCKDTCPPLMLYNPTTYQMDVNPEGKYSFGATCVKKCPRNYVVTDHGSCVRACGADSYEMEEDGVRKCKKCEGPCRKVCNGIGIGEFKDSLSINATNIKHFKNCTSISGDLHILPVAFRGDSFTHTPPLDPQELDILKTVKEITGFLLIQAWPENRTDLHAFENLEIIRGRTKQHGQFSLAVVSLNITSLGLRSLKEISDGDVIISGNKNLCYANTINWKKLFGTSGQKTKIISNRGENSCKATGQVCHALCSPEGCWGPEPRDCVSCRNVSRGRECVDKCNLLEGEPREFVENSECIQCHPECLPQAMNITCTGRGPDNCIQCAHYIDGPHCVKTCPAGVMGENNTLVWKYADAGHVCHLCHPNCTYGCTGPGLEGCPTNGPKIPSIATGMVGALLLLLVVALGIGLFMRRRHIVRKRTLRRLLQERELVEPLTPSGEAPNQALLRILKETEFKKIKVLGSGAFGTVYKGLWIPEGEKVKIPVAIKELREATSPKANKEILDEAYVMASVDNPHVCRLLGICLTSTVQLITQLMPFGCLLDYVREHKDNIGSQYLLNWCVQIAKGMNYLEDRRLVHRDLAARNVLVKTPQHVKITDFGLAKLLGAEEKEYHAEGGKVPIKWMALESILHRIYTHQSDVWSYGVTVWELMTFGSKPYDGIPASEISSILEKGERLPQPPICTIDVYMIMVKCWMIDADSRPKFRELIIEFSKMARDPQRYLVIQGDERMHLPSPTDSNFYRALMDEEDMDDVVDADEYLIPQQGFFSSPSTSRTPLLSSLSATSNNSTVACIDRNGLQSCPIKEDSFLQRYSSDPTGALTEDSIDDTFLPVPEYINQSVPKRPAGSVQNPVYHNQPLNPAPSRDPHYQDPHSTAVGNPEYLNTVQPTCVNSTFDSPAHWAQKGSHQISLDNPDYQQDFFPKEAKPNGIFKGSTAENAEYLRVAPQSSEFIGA

Row | SMILES | IC50 [1] | IC50 [2] | IC50 [3] | IC50 (A431 (Homo sapiens)) | IC50 [4] | IC50 (Mus musculus) | IC50 (Balb/MK)
1 | C=C(CN1CCCCC1)C(=O)c1ccc(OCc2ccccc2)cc1 | 140 µM | 1.1 µM | > 100 µM | > 100 µM | > 100 µM | – | 3.5 µM
2 | O=c1c(-c2ccc(O)cc2)coc2cc(O)cc(O)c12 [GENISTEIN] | 15 µM | – | 75 µM | – | 10 µM | – | –
3 | CN(C)CC(CSc1ccccc1)C(=O)c1ccc(OCc2ccccc2)cc1 (configuration not stated) | > 500 µM | 7.3 µM | > 50 µM | 100 µM | > 50 µM | – | 1.6 µM
4 | CCOC(=O)C1CCN(CCC(=O)c2ccc(OCc3ccccc3)cc2)CC1 | > 500 µM | 0.3 µM | > 100 µM | > 100 µM | > 100 µM | – | 40.2 µM
5 | COC(=O)c1ccccc1SCC(CN(C)C)C(=O)c1ccc(OCc2ccccc2)cc1 (configuration not stated) | > 500 µM | 8.8 µM | > 100 µM | 25 µM | > 100 µM | – | 1.24 µM
6 | CC(CN(C)C)C(=O)c1ccc(OS(=O)(=O)c2ccc(C(=O)O)cc2)cc1 (configuration not stated) | – | 100 µM | – | 100 µM | – | – | > 50 µM
7 | O=C(CCN1CCOCC1)c1ccc(OCc2ccccc2)cc1 | 420 µM | 1.5 µM | > 100 µM | > 100 µM | > 100 µM | – | 33.9 µM
8 | CN(C)CC(CNNC(N)=O)C(=O)c1ccc(OCc2ccccc2)cc1 (configuration not stated) | > 500 µM | 3.9 µM | > 100 µM | 50 µM | > 100 µM | – | 2 µM
9 | CN(C)CC(CSCCN)C(=O)c1ccc(OCc2ccccc2)cc1 (configuration not stated) | > 100 µM | 8.8 µM | > 100 µM | 25 µM | > 50 µM | – | 4.1 µM
10 | O=C(CCN1CCCCC1)c1ccc(OCc2ccccc2)cc1 | > 500 µM | 1.8 µM | > 100 µM | 100 µM | > 100 µM | – | 25.6 µM
11 | Cc1ccc(SCC(CN(C)C)C(=O)c2ccc(OCc3ccccc3)cc2)cc1C (configuration not stated) | > 500 µM | 2.1 µM | > 100 µM | 100 µM | > 100 µM | – | 1.21 µM

Continued, in another order:

Row | IC50 [1] | IC50 [2] | IC50 [3] | IC50 (A431 (Homo sapiens)) | IC50 [4] | IC50 (Mus musculus) | SMILES | IC50 (Balb/MK)
12 | 140 µM | – | – | – | – | – | C=C(CN(C)C)C(=O)c1ccc(OS(=O)(=O)c2ccc(C(=O)O)c(O)c2)cc1 | > 50 µM
13 | 110 µM | 1.1 µM | > 100 µM | 100 µM | > 100 µM | – | C=C(CN1CCOCC1)C(=O)c1ccc(OCc2ccccc2)cc1 | 1.8 µM
14 | 500 µM | 5.6 µM | > 100 µM | – | > 100 µM | > 100 µM | C=C(CN(C)C)C(=O)c1ccccc1 | 9.3 µM
15 | 310 µM | 1.5 µM | > 100 µM | > 100 µM | > 100 µM | – | C=C(CN1CCNCC1)C(=O)c1ccc(OCc2ccccc2)cc1 | 0.95 µM
16 | – | > 100 µM | – | > 100 µM | > 100 µM | – | CN(C)CCCC(=O)c1ccc(OCc2ccccc2)cc1 | > 50 µM
17 | > 100 µM | 1.5 µM | > 100 µM | > 100 µM | > 100 µM | – | CN(C)CCC(=O)c1ccc(OCc2ccccc2)cc1 | 46.2 µM
18 | 86 µM | 0.67 µM | 50 µM | > 100 µM | > 50 µM | – | C=C(CN(C)C)C(=O)c1ccc(OCc2ccccc2)c(O)c1 | 3.3 µM
19 | 180 µM | 0.7 µM | > 50 µM | – | 70 µM | – | C=C(CN(C)C)C(=O)c1ccc(OS(=O)(=O)c2ccc(C(=O)N(C)C)cc2)cc1 | 2.8 µM
20 | 500 µM | 0.36 µM | > 50 µM | 50 µM | > 100 µM | – | CN(C)CCC(=O)c1ccc(OCc2ccccc2)c(O)c1 | 9.3 µM
21 | > 500 µM | 0.23 µM | > 100 µM | 100 µM | 50 µM | – | C=C(CN(C)C)C(=O)c1ccc(OS(=O)(=O)c2ccc(C(=O)O)cc2)cc1 | > 50 µM
22 | 215 µM | – | > 100 µM | – | > 100 µM | – | C=C(CN(C)C)C(=O)c1ccc(OCc2ccccc2)cc1 | 6.1 µM
